Assay results from different studies.
Compare with care: the assays were run in different laboratories.
CDK1: Cyclin-dependent kinase 1 (CDK1, Homo sapiens, UniProt P06493)
DPP4: Dipeptidyl peptidase 4 (DPP4, Homo sapiens, UniProt P27487)

| Structure (SMILES) | target | test | setting | quantity | result |
| --- | --- | --- | --- | --- | --- |
| Cc1cc2cc(Oc3ccnc(Nc4cccc(CS(=O)(=O)NCCN(C)C)c4)n3)ccc2[nH]1 | CDK1 | enzyme activity, inhibitor, ADP detection | 10 µM | inhibition | 51.5% |
| COc1cc(-c2cncc3c2CN(C)Cc2cc(N4CCNCC4)ccc2-3)cc(OC)c1OC | Ephrin type-A receptor 2 (EPHA2, Homo sapiens, UniProt P29317) | enzyme activity, inhibitor | 1 µM | remaining activity | 103% |
| COc1ccc(S(=O)(=O)N(CC(=O)NO)CC(C)C)cc1 | Stromelysin-2 (Homo sapiens, UniProt P09238) | enzyme activity, inhibitor | 0.5 µM | inhibition | 47.4% |
| Cn1c(=O)cc(N2CCC(N)CC2)n(Cc2nc3ccccc3c(=O)n2-c2ccc(F)cc2)c1=O | DPP4 | enzyme activity, inhibitor | 20 µM | inhibition | 19.9% |
| O=C1NC(=NCc2cccs2)S/C1=C\c1ccc2ncccc2c1 | CDK1 | enzyme activity, inhibitor, ADP detection | 10 µM | inhibition | 100% |
| CN(C)c1ncnc2c1ncn2[C@@H]1O[C@H](CCl)[C@@H](NC(=O)[C@H](CSC(c2ccccc2)c2ccccc2)NC(=O)OC(C)(C)C)[C@H]1O | Aminopeptidase N (ANPEP, Homo sapiens, UniProt P15144) | enzyme activity, inhibitor, fluorescence | 10 µM | inhibition | 4.6% |
| C=CC(=O)N1CCC(COCC(=O)N2CCN(c3nc(-c4cnc(N)nc4C(F)F)nc(N4CCOC[C@@H]4C)n3)CC2)CC1 | Calcium/calmodulin-dependent protein kinase kinase 2 (CAMKK2, Homo sapiens, UniProt Q96RR4) | binding, competition with immobilised ligand | 1 µM | remaining binding | 99% |
| Cc1cc([C@@H](C)Nc2ccccc2C(=O)O)c2nc(N3CCC(F)(F)CC3)c(C#N)c(=O)n2c1 | Mitogen-activated protein kinase 3 (MAPK3, Homo sapiens, UniProt P27361) | binding, competition with immobilised ligand | 1 µM | remaining binding | 100% |
| Cn1c(=O)cc(N2CCC(N)CC2)n(Cc2nc3ccc(Br)cc3c(=O)n2-c2ccc(F)cc2)c1=O | DPP4 | enzyme activity, inhibitor | 20 µM | inhibition | 27.3% |
| CNc1ncc2c(/C=C/C(=O)N3CCC(OC)CC3)nn(Cc3cccc(C(F)(F)F)c3)c2n1 | RAC-alpha serine/threonine-protein kinase (AKT1, Homo sapiens, UniProt P31749) | enzyme activity, inhibitor, radiometric | 1 µM | remaining activity | 101% |
| Cn1c(=O)cc(N2CCC(N)CC2)n(Cc2nc3ccc(Br)cc3c(=O)n2-c2ccccc2)c1=O | DPP4 | enzyme activity, inhibitor | 20 µM | inhibition | 12.9% |
| CCO[C@@H](Cc1ccc(OCCc2ccc(OS(C)(=O)=O)cc2)cc1)C(=O)O | CDK1 | enzyme activity, inhibitor, ADP detection | 100 µM | inhibition | 96.9% |
